We go through 9 molecules from paper PMC11995693 (Journal of medicinal chemistry, 2025).

One series is described as follows: PAMPA-GIT permeability. Type of series: in vitro ADME. Put shortly: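 Stirred PAMPA sandwich with the acceptor-side filter coated in GIT-0 lipid. Donor held test or reference compound at 10 μM in pH 7.4 buffer with 0.2% DMSO, against pH 7.4 sink buffer. Incubated 4 h at room temperature. Donor and acceptor were sampled and quantified by LC-MS/MS. Effective permeability (Pe, cm/s) was calculated from filter area × 70% porosity, phase volumes, incubation and steady-state time, and donor concentrations, with membrane retention factor.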

For the next series, the system named is NHEKs. The series can be described thus: Screening of TLR3 and IL-6 mRNA expression in NHEKs. Type of series: cell-based, human.
In another series the test system is C57BL/6 mice. To be noted: cited from earlier work; for hair growth: topical application.
The subject of series [1] is Poly(I:C) + IFNγ stimulated NHEK cells. The series can be described thus: Poly. Type of series: cell-based, human. The note with it: for inhibition of IFNγ-inducible chemokines (CXCL9, CXCL10, CXCL11): 30–100 μM. Summed up:
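Primary human epidermal keratinocytes were seeded and incubated overnight at 37 °C. They were stimulated with Poly(I:C) (50 μg/mL) plus IFNγ (5 ng/mL), with or without test compound at 1, 10, 30 or 100 μM, for 8 h. RNA was isolated, and TaqMan RT-PCR gave fold changes in IL-6, IFNβ, IL-1β, CXCL9, CXCL10 and CXCL11 expression.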

The nature of series [2]: Oral pharmacokinetics in mice. Type of series: in vivo, C57BL6 mice. The note with it: 100 mg/kg equivalent.
Series [3] can be described thus: Chemical stability in pH buffers. Type of series: physicochemical.
Series [4] is described as follows: Preliminary toxicity profile of P13, systemic administration. Type of series: in vivo. The note with it: two doses, systemic administration (Figure S2, Table S1).

“Also recorded” adds a separate entry of the source. Where two headings read alike, the source gives them in different places. A value given as a limit tells only on which side of the number the result lay.

With `C=C(CC(=O)OC)C(=O)O` [Compound 4-MI, 4-methyl itaconate], the “permeability in PAMPA, in words” value in the series “PAMPA-GIT permeability” is listed as “poor permeability”. In addition, the “effect on TLR3 and IL-6 mRNA / cytokine production, in words” value in the series with NHEKs (Figure S1) is on record as “neither 4-MI nor 1A affected the mRNA expression; also recorded: failed to inhibit cytokine production”. Also, the “efficacy in vivo in the alopecia areata model” value with C57BL/6 mice (compared at equimolar doses) was “ineffective”.

For `C=C(CC(=O)OCOC(=O)OC(C)C)C(=O)OCOC(=O)OC(C)C` [Compound P2, Bis(((isopropoxycarbonyl)oxy)methyl) 2-Methylenesuccinate], in series [1] (1–100 μM, 8 h), the “inhibition of IFNβ, in words” value is on record as “dose dependent inhibition” and the “inhibition of IL-6, in words” value was “significant, dose-dependent inhibition”. The “inhibition of IFNγ-inducible chemokines (CXCL9, CXCL10, CXCL11)” value in series [1] (8 h) is reported as “over 50%”. For the same molecule, in the series on NHEKs (Figure S1), the “inhibition of mRNA expression of TLR3 and IL-6” value is over 90%. Further, the “intact prodrug in plasma” value in series [2] was “not detectable”.

In the case of `C=C(CC(=O)OCOC(=O)C(C)(C)C)C(=O)O` [Compound P4, 2-Methylene-4-oxo-4-((pivaloyloxy)methoxy)butanoic Acid], in series [3], the “chemical stability at pH 7.4, in words” value is given as “complete instability”.

For the molecule `C=C(CC(=O)OCOC(=O)OC(C)C)C(=O)O` [Compound P5, 4-(((Isopropoxycarbonyl)oxy)methoxy)-2-methylene-4-oxobutanoic Acid], in series [3], the “chemical stability at pH 7.4, in words” value is listed as “complete instability”.

Regarding `C=C(CC(=O)OCc1oc(=O)oc1C)C(=O)O` [Compound P6, 4-((5-Methyl-2-oxo-1,3-dioxol-4-yl)methoxy)-2-methylene-4-oxobutanoic Acid], the “chemical stability at pH 7.4, in words” value in series [3] is on record as “complete instability”.

As for `C=C(CC(=O)OCCCOCCCCCCCCCCCCCCCC)C(=O)O` [Compound P7, 4-(3-(Hexadecyloxy)-propoxy)-2-methylene-4-oxobutanoic Acid], in “PAMPA-GIT permeability”, the “permeation index (Pe)” value was determined as 3.21 ×10⁻⁶ cm/s.

For the molecule `C=C(CC(=O)OCOC(=O)OC(C)C)C(=O)OC` [Compound P9, 4-(((Isopropoxycarbonyl)oxy)methyl) 1-Methyl 2-Methylenesuccinate], the “effect on IL-1β, in words” value in series [1] (100 μM) is “showed effects at 100 μM”.

For the molecule `C=C(CC(=O)OC)C(=O)OCOC(=O)OC(C)C` [Compound P13, 1-(((Isopropoxycarbonyl)oxy)methyl) 4-Methyl 2-Methylenesuccinate], the “inhibition of IL-6, in words” value in series [1] (1–100 μM, 8 h) is on record as “significant, dose-dependent inhibition”. In series [1] (8 h), the “inhibition of IFNγ-inducible chemokines (CXCL9, CXCL10, CXCL11)” value is “over 50%”. The “inhibition of mRNA expression of TLR3 and IL-6” value in the series with NHEKs (Figure S1) is listed as over 90%. For the same molecule, the “intact prodrug in plasma” value in series [2] is “undetectable”. The “hematological changes and weight loss” value in series [4] was “No hematological changes or weight loss”. The skin concentrations result in the series with C57BL/6 mice (topical administration) was “considerable skin concentrations”. The hair growth result with C57BL/6 mice is listed as “significantly promoted hair growth”; with C57BL/6 mice (listed as SCD-153), “significant increase in hair growth”.

In the case of `C=C(CC(=O)O)C(=O)O` [IA, Itaconic acid], the “permeability in PAMPA, in words” value in “PAMPA-GIT permeability” is “poor permeability”. Also, the “effect on TLR3 and IL-6 mRNA / cytokine production, in words” value in the series with NHEKs (Figure S1) was “failed to inhibit cytokine production”; in the series on NHEKs (Figure S1, listed as 1A), “neither 4-MI nor 1A affected the mRNA expression”.
